Usually Ki stands for the dissociation constant of the complex between target and ligand, obtained from inhibition or displacement. The term IC50 denotes the concentration at which inhibition is half-maximal.

We go through 19 molecules from ChEMBL document CHEMBL1148817, “Synthesis and radioligand binding studies of bis-isoquinolinium derivatives as small conductance Ca(2+)-activated K(+) channel blockers” (J Med Chem, 2007).

In assay [1] the target is T1, Small conductance calcium-activated potassium channel (Rattus norvegicus, UniProt P70604+P70606+P70605). Kind of assay: Displacement of [125I]apamin from SK channel in Wistar rat cortex. In short, it runs like this:
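Rat cortex synaptosomes (0.2 mg protein/mL) incubated 1 h at 0 °C with 10 pM 125I-apamin and eight drug concentrations (10-4.5 to 10^-8 M) in 10 mM Tris-HCl pH 7.5, 5.4 mM KCl, 0.1% BSA. Nonspecific binding defined with 0.1 µM unlabeled apamin. Filtration on PEI-coated GF/C filters, scintillation counting, curve fitting.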
A general note: Loss of bound radioactivity is the signal in a displacement assay; it reports binding, not function.

In assay [2] the target is Small conductance calcium-activated potassium channel (Rattus norvegicus) (UniProt P70604+P70606+P70605). Put plainly: Displacement of [125I]apamin from SK channel in Wistar rat cortex at 10 uM.
Assay [3] deals with T1, Small conductance calcium-activated potassium channel. Kind of assay: Blockade of SK channel in Wistar rat brain assessed as inhibition of apamin-sensitive after-hyperpolarisation. The essentials:
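Apamin-sensitive AHP area (mV s) measured as percent reduction, normalized to block by 300 nM apamin; four sweeps averaged. IC50 from Hill equation fit; mean ± SD, n = 3.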

For the molecule `COc1cc2cc[n+](C)c(CCCCCc3c4cc(OC)c(OC)cc4cc[n+]3C)c2cc1OC.[I-].[I-]`, in assay [1], the Ki is 150 nM. Moreover, in assay [2], the Activity is above 58%.
For `C[n+]1ccc2ccccc2c1Cc1ccccc1Cc1c2ccccc2cc[n+]1C.[I-].[I-]`, in that order: 438 nM and above 58%.
The like results for `C[n+]1ccc2ccccc2c1CCCCCc1c2ccccc2cc[n+]1C.[I-].[I-]` were, in that order, 1465 nM and above 58%.
The like results for `COc1cc2cc[n+](C)c(CCCc3c4cc(OC)c(OC)cc4cc[n+]3C)c2cc1OC.[I-].[I-]` were, in that order, 196 nM and above 58%.
For `COc1cc2cc[n+](C)c(CCCCc3c4c(OC)c(OC)c(OC)cc4cc[n+]3C)c2c(OC)c1OC.[I-].[I-]`, in assay [1], the Ki is given as 42 nM. Moreover, in assay [3], the IC50 was determined as 4400 nM. For the same molecule, in assay [2], the Activity was above 58%.
For the molecule `COc1cc2cc[n+](C)c(Cc3cccc(Cc4c5c(OC)c(OC)c(OC)cc5cc[n+]4C)c3)c2c(OC)c1OC.[I-].[I-]`, the Ki in assay [1] is listed as 23 nM. For the same molecule, in assay [3], the IC50 was 2400 nM. For the same molecule, the Activity in assay [2] is above 58%.
As to `C[n+]1ccc2ccccc2c1Cc1ccc(Cc2c3ccccc3cc[n+]2C)cc1.[I-].[I-]`, the Ki in assay [1] is reported as 1103 nM. In assay [2], the Activity is above 58%.
For `C[n+]1ccc2ccccc2c1CCCc1c2ccccc2cc[n+]1C.[I-].[I-]`, in that order: 1687 nM and above 58%.
As for `COc1cc2cc[n+](C)c(Cc3cccc(Cc4c5cc(OC)c(OC)cc5cc[n+]4C)c3)c2cc1OC.[I-].[I-]`, in assay [1], the Ki turned out to be 106 nM. In assay [2], the Activity was above 58%.
As for `COc1cc2cc[n+](C)c(Cc3ccccc3Cc3c4c(OC)c(OC)c(OC)cc4cc[n+]3C)c2c(OC)c1OC.[I-].[I-]`, the Ki in assay [1] came to 35 nM. Moreover, the IC50 in assay [3] is 4100 nM. In assay [2], the Activity is above 58%.
For the molecule `COc1ccc(C[C@H]2c3cc(OC)c(OC)cc3CC[N+]2(C)C)cc1OC.[I-]` [LAUDANOSINE METHIODIDE], in assay [3], the IC50 is 15000 nM. Also, the Activity in assay [2] was above 58%.
As for `Cc1cc(N)c2ccccc2[n+]1CCCCCCCCCC[n+]1c(C)cc(N)c2ccccc21.[Cl-].[Cl-]` [DEQUALINIUM CHLORIDE], the Ki in assay [1] worked out at 221 nM. Also, in assay [2], the Activity is above 58%.
For `COc1cc2cc[n+](C)c(Cc3ccc(Cc4c5cc(OC)c(OC)cc5cc[n+]4C)cc3)c2cc1OC.[I-].[I-]`, in that order: 163 nM and above 58%.
Regarding `C[n+]1ccc2ccccc2c1Cc1cccc(Cc2c3ccccc3cc[n+]2C)c1.[I-].[I-]`, the Ki in assay [1] stood at 132 nM. Further, the Activity in assay [2] is above 58%.
As to `COc1cc2cc[n+](C)c(Cc3ccccc3Cc3c4cc(OC)c(OC)cc4cc[n+]3C)c2cc1OC.[I-].[I-]`, the Ki in assay [1] was determined as 33 nM. For the same molecule, the IC50 in assay [3] amounted to 3800 nM. In assay [2], the Activity is above 58%.
In the case of `COc1cc2cc[n+](C)c(CCCc3c4c(OC)c(OC)c(OC)cc4cc[n+]3C)c2c(OC)c1OC.[I-].[I-]`, the Ki in assay [1] is 90 nM. Also, in assay [2], the Activity is above 58%.
The like results for `COc1cc2cc[n+](C)c(Cc3ccc(Cc4c5c(OC)c(OC)c(OC)cc5cc[n+]4C)cc3)c2c(OC)c1OC.[I-].[I-]` were, in that order, 280 nM and above 58%.
Turning to `COc1cc2cc[n+](C)c(CCCCc3c4cc(OC)c(OC)cc4cc[n+]3C)c2cc1OC.[I-].[I-]`, in assay [1], the Ki is on record as 164 nM. Moreover, the Activity in assay [2] is above 58%.
The like results for `C[n+]1ccc2ccccc2c1CCCCc1c2ccccc2cc[n+]1C.[I-].[I-]` were, in that order, 1962 nM and above 58%.
